Diaphorase act: compounds boosting diaphorase resazurin reduction – biochemical, uHTS, resorufin fluorescence, counter-screen for diaphorase-coupled primary assays, primary screen. Diaphorase/resazurin coupled assay, 16 min; stronger effect = higher value; 1 = vehicle wells, 0 = NADH-free wells. activation factor at 20 µM. 0.005% of 190,000 active;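 active = diaphorase activity raised at least twofold by the compound at 20 µM; inactive = activation factor below 2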
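Material: purified diaphorase enzyme from Clostridium kluyveri / Medium: HEPES pH 7.4 buffer with MgCl2 and Tween 20 / Schedule: enzyme reaction of 16 min at room temperature / Measured by: resorufin fluorescence, excitation 544 nm, emission 590 nm / Evaluation: rise in resorufin formation, marking diaphorase activation or chemical reduction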
L major viab: Leishmania major promastigote growth inhibition, primary screen | 9% of 200,000 active | Leishmania major promastigotes, resazurin fluorescence viability | inhibition, % at 10 µM | AID 1063, 2008;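 note: promastigotes grown with compound for 44 hours at 28 °C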
Diaphorase inh: diaphorase inhibitors and chemical oxidizers, primary screen, counter-screen for diaphorase-coupled primary assays, biochemical, uHTS, resorufin fluorescence; 0.69% of 190,000 active; inhibition, % at 20 µM; diaphorase resazurin-to-resorufin fluorescence, NADH, 16 min; bacterial (C. kluyveri) enzyme, not human; AID 1217, 2008;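 active = primary screen inhibition at 20 µM above a set limit, cut at about 50% in these data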;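 note: plate controls were DMSO with full reaction for no effect and wells lacking NADH for full effect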
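Test system: bacterial diaphorase enzyme (C. kluyveri); Quantity: 0.14 U/mL diaphorase, enzyme working solution; Times: reaction incubation of 16 min at room temperature; Measured by: fluorescence of resorufin formed from resazurin, Ex 544/Em 590 nm; Benchmarks: positive control minus NADH, DMSO neutral control.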
Redox H2O2 prof: compounds producing H2O2 with reducing agent – biochemical, NIH compound library profiling, artefact control for MLSCN library redox annotation, primary screen; DTT-dependent redox cycling H2O2, phenol red/HRP absorbance; 100% = 100 µM peroxide control, 0% = buffer; activation, % at 10 µM; 0.03% of 200,000 active; AID 878, 2007;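 active = activation of at least 50% relative to the plate's high and low controls in the primary single-dose screen; inactive = activation below 50%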;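 note: compound incubated with DTT at 0.8 mM final as the reducing agent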
PfG6PD inh: PfG6PD enzyme inhibitors, primary screen, biochemical, fluorescence intensity, uHTS; glucose-6-phosphate dehydrogenase-6-phosphogluconolactonase (Plasmodium falciparum 3D7); PfGluPho enzyme, NADPH resazurin-diaphorase fluorescence; inhibition, % at 20 µM; 0.78% of 350,000 active; AID 504690, 2011;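 active = inhibition reaching at least a set limit at 20 µM in the primary screen, cut at about 59% in these data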;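 note: 0% = DMSO wells with substrate and 100% = DMSO wells lacking glucose-6-phosphate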
G6PDH CS: L. mesenteroides G6PDH inhibitors, counter-screen for G6PDH-coupled screening assays, biochemical, Leuconostoc mesenteroides enzyme; glucose-6-phosphate dehydrogenase [Leuconostoc mesenteroides]; Purified L. mesenteroides G6PDH, diaphorase/resazurin coupled fluorescence, 45 min; inhibition, % at 5 µM; 0.12% of 200,000 active; AID 1020, 2008
* hit, by the source's call; x = not tested or not shown. The full list was thinned out, with hits kept by preference. Cut-off read from the data, not from the text of the source, unless noted: active = inhibition above about 50%; inactive = the rest.

SMILES	Diaphorase act	L major viab	Diaphorase inh	Redox H2O2 prof	PfG6PD inh	G6PDH CS
c1ccc(Nc2nc3ccccc3[nH]2)nc1	1	100*	-1	3	34	7
Cc1ccc(-n2[nH]c(C)c(/C=C3/C=Nc4ccccc43)c2=O)cc1C	1	-1	4	3	10	4
O=C(c1ccc(CS(=O)(=O)c2ccc(Br)cc2)o1)N1CCN(C2CCCCC2)CC1	1	99*	3	-1	x	16
FC(F)(F)c1cccc(OCCN2CCN(Cc3ccccc3)CC2)c1	0.9	76*	9	0	-5	7
CCN1CCCC1CNS(=O)(=O)c1ccc(Cl)c(C(F)(F)F)c1 (centres undefined)	0.9	81*	7	-1	0	7
Cc1ccc(-c2cc(C(=O)Nc3ccc4c(c3)OCCO4)c3ccccc3n2)cc1	0.7	35	27	2	12	-41
COc1cccc(C(=O)NCCS(=O)(=O)NC2CCCC2)c1	x	x	x	x	-16	x
CCOC(=O)N1CCN(C(=O)CNC(=O)c2ccc(Cl)cc2)CC1	x	x	x	x	8	x
CCOc1ccc(C(C)=O)cc1CSc1nnnn1-c1ccc(O)cc1	0.9	60*	9	-2	2	13
Cc1cc(OCCCn2ccnc2)cc(C(C)C)c1	0.9	78*	14	-1	-6	6
C[C@H]1CN([C@@H](C)CO)S(=O)(=O)c2ccc(Br)cc2O[C@H]1CN(C)C(=O)c1cccnc1	x	x	x	x	-7	x
CCCCOc1ccc(NC(=O)CSc2nnnn2C)cc1	0.9	-2	10	2	-6	1
CCCCC(O)(c1ccc(CC)cc1)C(CN1CCOCC1)c1ccccc1 (centres undefined)	x	x	x	x	23	x
COc1ccc(CNC(=O)c2c(F)c(F)c(F)c(F)c2F)cc1	0.9	53*	5	-1	4	10
CC(C)Oc1ccc(C(CC(=O)N(C)CCC#N)c2ccc(F)cc2)cc1 (centres undefined)	0.8	53*	18	0	12	9
Cc1oc(-c2ccccc2Cl)nc1CN(Cc1ccccn1)C[C@@H]1CCC(=O)N1	0.9	-5	8	-1	3	18
COc1ccc(/C=C/C(=O)NC2CCCCCC2)cc1S(=O)(=O)N1CCOCC1	0.9	98*	11	0	-7	23
CC1(C)CC(=O)C(C(C#Cc2ccccc2)C2=C(O)CC(C)(C)CC2=O)=C(O)C1	1	-2	5	4	20	0
O=C(CN1CCN(c2ccc(F)cc2)CC1)Nc1ccc(S(=O)(=O)N2CCOCC2)cc1	x	x	x	x	11	x
Cc1nc(N/C(N)=N/S(=O)(=O)c2ccc([N+](=O)[O-])cc2)nc2ccccc12	0.8	54*	22	0	1	-15
COc1ccccc1C(=O)NNC(=S)NC(=O)c1sc2ccccc2c1Cl	0.8	54*	17	0	-34	-10
CC(C)C(=O)Nc1ccc(-c2nnc(-c3ccccc3)o2)cc1	x	x	x	x	12	x
COc1ccc(C(C(=O)NC2CCCC2)N(CCCO)C(=O)c2snc(C(N)=O)c2N)cc1 (centres undefined)	x	x	x	x	4	x
Cn1c(=O)c2c(nc(N/N=C/c3ccc(OC(=O)c4ccco4)cc3)n2Cc2ccccc2Cl)n(C)c1=O	0.8	55*	16	0	5	-1
COc1ccc(/C=N/NC(=O)c2ccc(N(C)S(=O)(=O)c3ccccc3)cc2)c(OC)c1	1	7	0	0	12	9
CN1CCN(NS(=O)(=O)c2ccc(Cl)s2)CC1	0.9	55*	10	1	19	6

Screens from PubChem.
